Assay outcomes from PubChem.
An excerpt weighted towards active compounds, which were near 1.8% of everything screened.
M5 ag: agonists of human muscarinic M5 receptor (CHRM5). activation, % at 3 µM. CHO-K1 hM5 cells, Fluo-8 calcium fluorescence; 0% DMSO wells, 100% maximal acetylcholine response. 360,000 tested, 0.19% active. AID 624037;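 active = activation above the run's mean over test compounds plus 3 SD, cut at about 23% in these data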;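 note: signal is peak over basal fluorescence ratio across the kinetic read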
Target sequence (P08912 whole entry, looked up): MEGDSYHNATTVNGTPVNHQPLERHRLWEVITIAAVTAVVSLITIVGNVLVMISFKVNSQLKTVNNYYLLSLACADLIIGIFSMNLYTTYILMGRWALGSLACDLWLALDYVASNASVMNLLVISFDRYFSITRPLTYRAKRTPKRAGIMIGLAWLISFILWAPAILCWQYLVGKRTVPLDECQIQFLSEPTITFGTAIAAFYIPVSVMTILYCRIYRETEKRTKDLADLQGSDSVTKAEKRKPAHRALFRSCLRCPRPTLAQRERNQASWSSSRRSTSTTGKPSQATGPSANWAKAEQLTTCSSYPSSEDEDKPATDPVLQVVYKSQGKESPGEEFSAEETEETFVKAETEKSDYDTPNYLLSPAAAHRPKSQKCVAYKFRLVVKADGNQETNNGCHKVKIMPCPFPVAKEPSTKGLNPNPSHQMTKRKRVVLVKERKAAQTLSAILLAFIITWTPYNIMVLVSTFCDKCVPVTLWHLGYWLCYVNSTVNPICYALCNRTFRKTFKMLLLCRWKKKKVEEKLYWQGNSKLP
M4 antag: CHRM4 antagonism in calcium assay. 360,000 tested, 0.73% active. P08173. AID 624125. CHO-hM4 cells, ACh EC80, Fluo-8 calcium fluorescence. inhibition, % at 3 µM;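 active = inhibition above its plate's cutoff, the mean inhibition of sample wells plus 3 SD, cut at about 27% in these data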;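 note: 0% = acetylcholine EC80 with DMSO and 100% = DMSO without agonist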
M5 PAM: CHRM5 positive allosteric modulation | P08912 | CHO-K1 hM5, Fluo-8 calcium, ACh EC20 PAM; 0% = ACh EC20, 100% = ACh EC100 | activation, % at 3 µM | 360,000 tested, 0.3% active | AID 624038;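 active = activation above the run cutoff, the mean activation of all test compounds plus 3 SD, cut at about 18% in these data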
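Assay system – human M5 receptor in CHO-K1 cells · Read-out – % activation, ACh-normalized · Technique – Fluo-8 calcium fluorescence · Dosing – single-point, 3 µM nominal · Incubation – Fluo-8 loading 80 min at 37 °C plus 30 min room temperature · Repeats – singlicate, one well per test compound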
M5 antag: antagonists of human muscarinic M5 receptor (CHRM5) | P08912 | CHO-hM5 cells, Fluo-8 calcium fluorescence, ACh EC80 | inhibition, % at 3 µM | 360,000 tested, 0.59% active;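 active = inhibition above a per-plate cutoff, the mean of that plate's test compounds plus 3 SD, cut at about 27% in these data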;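 note: 0% = acetylcholine EC80 with DMSO and 100% = DMSO without agonist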
CHRM4 PAM: CHRM4 positive allosteric modulation. P08173. CHO-K1 hM4/Gqi5, Fluo-8 calcium fluorescence, ACh EC20; 0% = ACh EC20, 100% = maximal ACh. activation, % at 3 µM. 360,000 tested, 0.4% active;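 active = activation above its plate's cutoff, the mean activation of sample wells plus 3 SD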
CHRM4 agonist: agonists of human muscarinic M4 receptor (CHRM4) | P08173 | CHO-K1 hM4/Gqi5, Fluo-8 calcium fluorescence; vehicle 0%, full acetylcholine response 100% | activation, % at 3 µM | 360,000 tested, 0.14% active | AID 624127;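 active = activation above the run mean over all test wells plus 3 SD, cut at about 32% in these data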;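 note: peak over basal fluorescence ratio per well then scaled between controls; 0% = DMSO wells and 100% = acetylcholine at EC100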
An asterisk follows results filed as active.

`CSc1nc(N)nc2c1ncn2CC(=O)N1CCN(Cc2c(C)cc(C)cc2C)CC1` gave M5 ag 2.6, M4 antag 7.2, M5 PAM -15.2, M5 antag 31.9*, CHRM4 PAM -7.0 and CHRM4 agonist 13.4.
O=C(O)CSc1cc(C(=O)c2ccccc2O)cn2c(=O)c3c4c(sc3nc12)CCCC4 was read as M5 ag -2.3, M4 antag 8.9, M5 PAM 6.9, M5 antag 5.9, CHRM4 PAM 32.7* and CHRM4 agonist 0.7.
For CN(C)CCOc1ccc(-c2c(-c3ccsc3)sc3ccccc23)cc1 the results were M5 ag -1.9, M4 antag 20.3, M5 PAM -2.5, M5 antag 11.1, CHRM4 PAM 4.4 and CHRM4 agonist 3.1.
Cc1cccc(N(CC(=O)N2CCCC2)S(C)(=O)=O)c1 was read as M5 ag 2.8, M4 antag 6.8, M5 PAM 4.7, M5 antag -1.7, CHRM4 PAM -1.2 and CHRM4 agonist -0.1.
Screening c1ncn(C23CC4CC(CC(C4)C2)C3)n1 returned M5 ag -3.4, M4 antag -15.7, M5 PAM 20.7*, M5 antag 0.6, CHRM4 PAM 11.1 and CHRM4 agonist 0.5.
Cc1ccc(NC(=S)NC2CCSc3ccccc32)cc1C (stereo unspecified) was read as M5 ag -4.8, M4 antag 51.9*, M5 PAM -18.8, M5 antag 28.2*, CHRM4 PAM -18.5 and CHRM4 agonist 5.5.
CCOc1ccc(CCNC(=O)COC(=O)c2sccc2C)cc1OCC was read as M5 ag -5.6, M4 antag -0.7, M5 PAM 10.4, M5 antag 3.0, CHRM4 PAM 7.1 and CHRM4 agonist 1.5.
Screening CS(=O)(=O)N(CC(=O)Nc1ccccc1C(=O)NCc1ccccc1)c1ccc2c(c1)OCCO2 returned M5 ag 9.9, M4 antag 10.2, M5 PAM -9.4, M5 antag -6.1, CHRM4 PAM -17.5 and CHRM4 agonist 6.9.
CC1(c2nnnn2-c2ccc3c(c2)OCCO3)CCC(=O)N1CC(F)(F)F (stereo unspecified) was read as M5 ag 0.5, M4 antag 1.5, M5 PAM -6.0, M5 antag -5.4, CHRM4 PAM -0.6 and CHRM4 agonist 1.4.
Screening CC1(c2nnnn2Cc2ccccc2)CCC(=O)N1Cc1cccs1 (stereo unspecified) returned M5 ag -1.6, M4 antag -8.6, M5 PAM -2.8, M5 antag -0.7, CHRM4 PAM 6.5 and CHRM4 agonist 0.8.
CCN=C(NCC)SC1CC(=O)N(c2cccc(OCC)c2)C1=O (stereo unspecified) was read as M5 ag 4.8, M4 antag 32.6*, M5 PAM -19.3, M5 antag 28.1*, CHRM4 PAM -8.9 and CHRM4 agonist 18.6.
COc1cccc(-c2c(C(=O)N/N=C/c3ccco3)nnn2-c2nonc2N)c1 was read as M5 ag 16.6, M4 antag 0.3, M5 PAM 4.0, M5 antag 2.7, CHRM4 PAM 2.3 and CHRM4 agonist 4.8.
For CCOP(=O)(OCC)C(Nc1ccccc1)c1cccnc1 (stereo unspecified) the results were M5 ag 0.7, M4 antag -12.5, M5 PAM 2.4, M5 antag -1.5, CHRM4 PAM -2.1 and CHRM4 agonist 0.7.
For C=CCN1C(=O)S/C(=C\c2ccc(N3CCOCC3)cc2C)C1=O the results were M5 ag 2.3, M4 antag -6.4, M5 PAM -1.5, M5 antag 2.3, CHRM4 PAM 27.3* and CHRM4 agonist 5.4.
Nc1nnnn1N=C1CCCCC1 was read as M5 ag -1.0, M4 antag -9.1, M5 PAM 28.5*, M5 antag 7.3, CHRM4 PAM -1.1 and CHRM4 agonist 0.6.
`CCc1cc(=O)oc2cc(OCC(=O)N(CC)CC)c(Cl)cc12` gave M5 ag 0.4, M4 antag -4.6, M5 PAM -4.0, M5 antag -4.7, CHRM4 PAM 4.5 and CHRM4 agonist 1.0.
